Assay outcomes as filed in PubChem.
An excerpt weighted towards active compounds, which were near 5.5% of everything screened.
PostGolgi ctrl: growth of the yeast control strain, post-Golgi counter-screen | efflux-deficient yeast background strain, growth absorbance A615, 16 h | inhibition, % at 10 µM | 98,000 tested, 5% active | AID 738
PostGolgi yeast: growth inhibition of a yeast mutant, post-Golgi transport screen; 98,000 tested, 0.9% active; inhibition, % at 10 µM; post-Golgi transport phenotypic cell assay;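 note: yeast cells grown in 1536-well plates; yeast grown about 18 h at 30C before absorbance read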
Ecoli WT expand: blocks growth of wild type E. coli BW25113; growth inhibition, % at 100 µM; 98,000 tested, 0.15% active; OD600 absorbance;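 active = growth inhibition above about 50% at one test dose, limit read from the data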;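 note: growth measured after 20 h incubation at 37 °C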
HePTP inh: inhibitors of human HePTP phosphatase; P35236; 110,000 tested, 0.64% active; inhibition, % at 20 µM; recombinant HePTP phosphatase activity, OD absorbance; in the data active = inhibition above about 50%;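 note: plate controls were vehicle for no effect and reference inhibitor for full effect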
Target sequence (P35236 whole entry, looked up): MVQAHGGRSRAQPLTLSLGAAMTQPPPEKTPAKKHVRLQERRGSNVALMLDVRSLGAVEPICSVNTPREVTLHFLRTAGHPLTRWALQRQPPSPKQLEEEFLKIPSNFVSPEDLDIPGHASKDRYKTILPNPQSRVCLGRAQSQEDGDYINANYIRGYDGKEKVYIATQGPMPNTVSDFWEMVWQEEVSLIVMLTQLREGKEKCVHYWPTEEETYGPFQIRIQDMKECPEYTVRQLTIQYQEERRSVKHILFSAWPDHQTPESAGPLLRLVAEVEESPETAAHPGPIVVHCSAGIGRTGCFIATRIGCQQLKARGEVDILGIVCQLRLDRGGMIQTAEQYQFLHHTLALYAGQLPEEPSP
Ecoli tolC: E. coli tolC mutant growth inhibition. growth inhibition, % at 10 µM (by protocol). 65,000 tested, 2.2% active. AID 573. E. coli BW25113 tolC mutant growth, OD615;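 active = growth inhibition at or above a cutoff equal to the mean over every tested compound plus 3 SD, cut at about 60% in these data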;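 note: growth measured after 20 h incubation at 37 °C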
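System: E. coli ΔtolC::kan strain BW25113; Buffer or medium: LB broth supplemented with 50 µg/mL kanamycin; Compound: 10 µM final, single dose; Incubation: bacterial growth with compound for 20 h at 37 °C; Signal: A615 absorbance measurement; Evaluation: growth inhibition in percent.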
PLAP act: activators of human placental alkaline phosphatase. AID 696. activation fold at 20 µM. 96,000 tested, 1.2% active. purified PLAP enzyme, luminescent substrate read-out; active compounds read high; in the data active = activation fold above about 2
An asterisk follows results filed as active; x = no result shown. Cut-off read from the data, not from the text of the source, unless noted: active = inhibition above about 30%; inactive = the rest.

SMILES | PostGolgi ctrl | PostGolgi yeast | Ecoli WT expand | HePTP inh | Ecoli tolC | PLAP act
OC(COCc1ccccc1)Cn1cnc2ccccc21 (stereo unspecified) | 7 | 0 | 3 | x | x | 1.2
O=C(c1ccc(C(=O)N2CCCc3ccccc32)s1)N1CCCc2ccccc21 | 100* | 105* | -14 | x | x | 1.5
CC1=NN(c2ccc(S(N)(=O)=O)cc2)C(=O)/C1=C\c1ccc2c(c1)OCO2 | x | x | x | 63* | x | x
O=C(CSc1nc2ccccc2o1)Nc1nc2c(s1)CCCC2 | x | x | x | 9 | 63* | x
CC(=O)Oc1ccc(C(=O)Nc2nnc(C)s2)cc1 | 2 | 30* | -18 | 2 | 2 | 0.9
Nc1c(C(=O)NCc2ccc3c(c2)OCO3)c2nc3ccccc3nc2n1CCCN1CCOCC1 | 15 | 21 | 0 | 3 | 95* | 1.5
Cc1cc(=O)n2ccc(CN(C)C)c(O)c2n1 | x | x | x | -2 | x | x
O=C(CN1C(=O)C2(OCCO2)c2ccccc21)c1ccc(Cl)cc1 | 12 | -2 | -14 | 1 | 0 | x
Cc1sc(NC(=O)c2ccco2)c(C(c2cccnc2)N2CCCC2)c1C (stereo unspecified) | 39* | 0 | -8 | x | x | 1.5
O=C(N/N=C/c1ccc(Cl)cc1)c1sccc1OCc1ccc(F)cc1 | 27 | 5 | -9 | x | x | 1
Cc1ccc(C)c(NC(=O)c2nnn(Cc3ccccc3C)c2N)c1 | 33* | -4 | -7 | 5 | 28 | 0.9
CSc1cccc(NC(=O)Nc2ccccc2)c1 | 48* | -4 | 2 | 6 | 40 | 1
CCCn1c(SCc2cc(=O)oc3ccc4ccccc4c23)n[nH]c1=O | -3 | 30* | 5 | 3 | 19 | 1.7
Cc1ccnc(SCC(=O)n2c3c(c4ccccc42)CC(C)CC3)n1 (stereo unspecified) | 35* | -5 | -2 | x | x | 1
COc1ccc(OC)c(-c2nc(C(N)=O)c3[nH]c(=O)n(-c4ccc(F)cc4)c3n2)c1 | 6 | -7 | -10 | 1 | 24 | 1.5
CC(C)(C)c1cc(/C=N/NC(=O)Cc2nc3ccccc3[nH]2)cc(C(C)(C)C)c1O | 15 | 4 | 3 | x | x | 2*
COc1ccc(S(=O)(=O)N2CCN(C(=O)c3ccco3)CC2)cc1 | x | x | x | 6 | x | x
Cc1cc2c(=O)n(Cc3ccco3)c(SCC(=O)N3CCCc4ccccc43)nc2s1 | 32* | 4 | -14 | 8 | 43 | 0.9
CSc1ccc(CNc2ccc(C)c(C)c2)cc1 | 38* | -2 | -2 | x | x | 0.7
Cc1noc(C)c1CSc1nc2[nH]ncc2c(=O)n1-c1ccccc1 | 9 | -2 | 4 | x | 6 | x
CCC(Oc1ccccc1)C(=O)Nc1cccc(Br)c1 (stereo unspecified) | x | x | x | 6 | x | x
O=C(NC(NC(=S)Nc1ccc(Cl)cc1)C(Cl)(Cl)Cl)c1ccccc1F (stereo unspecified) | x | x | x | 6 | x | x
CC(C)NC(=O)CSc1nncn1-c1ccccc1 | 33* | 4 | -2 | -6 | -6 | 1
COc1ccc(NC(=O)C2CC(=O)N(c3ccc(Br)cc3)C2)c(OC)c1 (stereo unspecified) | x | x | x | 8 | x | x
Cc1[nH]nc(N=CC2=C(O)CC(C)(C)CC2=O)c1-c1ccccc1 | 15 | 3 | -2 | -13 | -5 | 1
SMILES | PostGolgi ctrl | PostGolgi yeast | Ecoli WT expand | HePTP inh | Ecoli tolC | PLAP act
O=c1cc(-c2ccccc2)nc2cc(-c3cccc(Cl)c3)[nH]n12 | x | x | x | 10 | x | x
Cc1cccc(Nc2ccccc2C(=O)OCC(=O)NCc2ccco2)c1C | 17 | 2 | -4 | x | x | 1.2
CC1=C(C(=O)OCC2CCCO2)C(c2cccs2)C2=C(CC(C)(C)CC2=O)N1 (stereo unspecified) | x | x | x | -10 | x | x
COC(=O)c1ccsc1NC(=O)CN1CCN(c2ccc(F)cc2)CC1 | 26 | 4 | -14 | 3 | 70* | 1.3
COCc1[nH]nc2c1C(c1ccccc1OC)C(C#N)=C(N)O2 (stereo unspecified) | x | x | x | 8 | -3 | 1
CCOC(=O)c1ccc(N2C(=O)c3n[nH]c(C)c3C2c2ccc(OC)cc2)cc1 (stereo unspecified) | 5 | 1 | 3 | 4 | 13 | 2.6*
COc1cc(C(=O)Oc2c(CN3CCOCC3)cc(Cl)c3cccnc23)cc(OC)c1OC | 13 | 0 | 42 | 8 | 47 | 2*
CCCOC(=O)c1c(-c2ccc(OCC)cc2)csc1N | x | x | x | -10 | x | x
Cc1ccc(-c2ccc(/C=N/c3ncn[nH]3)o2)cc1Cl | 34* | -5 | 13 | 8 | -1 | 1.1
CCOC(=O)c1nnc(-c2ccc(C)cc2)nc1Sc1ccc(Cl)cc1 | 3 | 21 | -4 | x | x | 1.1
O=C(Nc1ccc(N2CCOCC2)cc1)c1cccc(Cl)c1 | x | x | x | -7 | x | x
CN(C)CCNc1nc2c(c(=O)[nH]c(=O)n2C)n1CC(O)COc1ccc(Cl)cc1 (stereo unspecified) | 4 | 10 | -3 | 5 | -21 | 1.2
Cc1nnc(NC(=O)CSc2nnc(CCc3nc4ccccc4[nH]3)n2C)s1 | 5 | 3 | 0 | 7 | -13 | 2.1*
Cc1cc(C)nc(NC(=O)COc2cc(Cl)cc(Cl)c2)n1 | 32* | 9 | -3 | x | x | 0.8
COc1cc(-c2nc(Cc3ccccc3Cl)no2)cc(OC)c1OC | 14 | -4 | -1 | 1 | 67* | 1
COc1ccc(NC(=O)COc2cccc(C)c2C)cc1 | x | x | x | 1 | x | x
C=CCn1c(-c2cccc3ccccc23)n[nH]c1=S | 16 | 0 | 12 | x | x | 2.8*
Cc1oc(-c2nc3ccccc3n2C)cc1C(=O)c1ccccc1 | 34* | 5 | -18 | 9 | 9 | x
O=C1NN(c2ccccc2)C(=O)/C1=C\c1ccccc1O | x | x | x | 8 | x | x
CCOC(=O)C1=C(C)n2c(s/c(=C/c3cccc([N+](=O)[O-])c3)c2=O)=NC1c1ccc(O)c(OC)c1 (stereo unspecified) | 39* | 61* | -19 | x | x | 1.1
CCn1c(COc2ccccc2)nnc1SCc1ccc(C#N)cc1 | 7 | 1 | 5 | 5 | 4 | 0.8
CCn1c(SCC(=O)N2CCN(c3ccc(Cl)cc3)CC2)nc2ccccc2c1=O | 55* | -10 | -6 | -9 | -13 | 0.8
COc1cc(/C=c2\sc3nc4ccccc4n3c2=O)cc(I)c1OCC(=O)O | x | x | x | 75* | x | x
NC1=NC(=O)/C(=C\c2ccc(-c3ccc([N+](=O)[O-])cc3)o2)S1 | x | x | x | 64* | x | x
COc1ccc2c(=O)c3c(=O)n(Cc4ccco4)c(-c4ccco4)nc3oc2c1 | 10 | -2 | -11 | x | x | 0.9
N#Cc1nc(-c2cccs2)oc1NCCc1ccccc1 | 34* | 0 | 13 | 7 | -5 | 0.6
Cc1cccc(-c2nnc3n2N=C(c2ccccc2)CS3)c1 | 38* | -11 | -2 | 8 | 10 | 0.7
CCn1c(-c2cc(-c3cc(OC)ccc3OC)nc3ccccc23)n[nH]c1=S | 14 | 8 | -6 | x | x | 2.3*
